One molecule from ChEMBL document CHEMBL4043093, “2-Oxo-3, 4-dihydropyrimido[4, 5-d]pyrimidinyl derivatives as new irreversible pan fibroblast growth factor receptor (FGFR) inhibitors” (Eur J Med Chem, 2017) can be followed below.

For experiment [1], the target named is Serine/threonine-protein kinase 26 (Homo sapiens) (UniProt Q9P289). Put plainly: Inhibition of wild-type human full length MST4 (M1 to P416 residues) expressed in HEK293 cells assessed as residual activity at 1000 nM after 30 mins by Kinomescan method relative to control. It is filed as cell-based. In short, it runs like this: (§1)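 Single-concentration screen at 1 µM across a 456-kinase KINOMEscan panel. The read-out is Percent Control for each kinase.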

The target of experiment [2] is Tyrosine-protein kinase ABL2 (Homo sapiens) (UniProt P42684). Description: Inhibition of wild-type human ABL2 (A248 to G542 residues) expressed in Escherichia coli BL21 assessed as residual activity at 1000 nM after 30 mins by Kinomescan method relative to control. In short, it runs like this: (§2)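 Single-point screen at a fixed 1 µM, run within a 456-kinase DiscoveRx KINOMEscan panel. Each kinase's read-out is Percent Control, i.e. signal relative to a control without compound. Hits were scored by a Percent Control < 35 cut-off, and an S(35) selectivity score was calculated across the non-mutant kinases.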

In experiment [3] the target is Serine/threonine-protein kinase MARK1 (Homo sapiens) (UniProt Q9P0L2). Description: Inhibition of wild-type human partial length MARK1 (Q30 to T341 residues) expressed in Escherichia coli BL21 assessed as residual activity at 1000 nM after 30 mins by Kinomescan method relative to control.
The target of experiment [4] is Serine/threonine-protein kinase 10 (Homo sapiens) (UniProt O94804). Put plainly: Inhibition of wild-type human partial length LOK (E16 to V314 residues) expressed in Escherichia coli BL21 assessed as residual activity at 1000 nM after 30 mins by Kinomescan method relative to control.
The target in experiment [5] is Serine/threonine-protein kinase pim-1 (Homo sapiens) (UniProt P11309). Description: Inhibition of wild-type human partial length PIM1 (A15 to K313 residues) expressed in Escherichia coli BL21 assessed as residual activity at 1000 nM after 30 mins by Kinomescan method relative to control.
In experiment [6] the target is NUAK family SNF1-like kinase 1 (Homo sapiens) (UniProt O60285). Put plainly: Inhibition of wild-type human partial length ARK5 (E25 to I332 residues) expressed in Escherichia coli BL21 assessed as residual activity at 1000 nM after 30 mins by Kinomescan method relative to control.
Experiment [7] deals with Epidermal growth factor receptor (Homo sapiens), P00533 [UNDEFINED MUTATION]. Description: Inhibition of human partial length EGFR S752-I759del mutant expressed in Escherichia coli BL21 assessed as residual activity at 1000 nM after 30 mins by Kinomescan method relative to control. In short, it runs like this:
(§3)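 KINOMEscan binding panel of 456 kinases, with the test compound at a single concentration of 1 µM. Read-out is Percent Control.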

Experiment [8] has as its target Serine/threonine-protein kinase RIO3 (Homo sapiens) (UniProt O14730). Description: Inhibition of wild-type human full length RIOK3 (M1 to E519 residues) expressed in Escherichia coli BL21 assessed as residual activity at 1000 nM after 30 mins by Kinomescan method relative to control.
Experiment [9] relates to Mast/stem cell growth factor receptor Kit (Homo sapiens), P10721 [V559D,T670I]. Put plainly: Inhibition of human partial length KIT V559D/T670I double mutant (Y545 to D952 residues) expressed in Escherichia coli BL21 assessed as residual activity at 1000 nM after 30 mins by Kinomescan method relative to control. In short, it runs like this:
as §3

Experiment [10] addresses Interleukin-1 receptor-associated kinase 3 (Homo sapiens) (UniProt Q9Y616). Description: Inhibition of wild-type human partial length IRAK3 (V147 to E596 residues) expressed in Escherichia coli BL21 assessed as residual activity at 1000 nM after 30 mins by Kinomescan method relative to control.
Experiment [11] addresses Fibroblast growth factor receptor 1 (Homo sapiens, UniProt P11362). Description: Inhibition of wild-type human partial length FGFR1 (P357 to V669 residues) expressed in Escherichia coli BL21 assessed as residual activity at 1000 nM after 30 mins by Kinomescan method relative to control.
In experiment [12] the target is Receptor tyrosine-protein kinase erbB-3 (Homo sapiens) (UniProt P21860). Description: Inhibition of wild-type human partial length ERBB3 (G684 to A987 residues) expressed in HEK293 cells assessed as residual activity at 1000 nM after 30 mins by Kinomescan method relative to control. The class given is cell-based.
The target in experiment [13] is Mitogen-activated protein kinase kinase kinase kinase 5 (Homo sapiens) (UniProt Q9Y4K4). Description: Inhibition of wild-type human partial length MAP4K5 (M1 to P297 residues) expressed in Escherichia coli BL21 assessed as residual activity at 1000 nM after 30 mins by Kinomescan method relative to control.
Experiment [14] deals with Mast/stem cell growth factor receptor Kit (Homo sapiens), P10721 [D816H]. Description: Inhibition of human partial length KIT D816H mutant (I571 to D952 residues) expressed in HEK293 cells assessed as residual activity at 1000 nM after 30 mins by Kinomescan method relative to control. It is filed as cell-based. In short, it runs like this: as §3
Experiment [15] addresses Activated CDC42 kinase 1 (Homo sapiens) (UniProt Q07912). Description: Inhibition of wild-type human partial length TNK2 (S159 to D474 residues) expressed in Escherichia coli BL21 assessed as residual activity at 1000 nM after 30 mins by Kinomescan method relative to control.
The target of experiment [16] is Cyclin-dependent kinase-like 1 (Homo sapiens) (UniProt Q00532). Put plainly: Inhibition of wild-type human full length CDKL1 (M1 to I358 residues) expressed in HEK293 cells assessed as residual activity at 1000 nM after 30 mins by Kinomescan method relative to control. It is filed as cell-based. In short, it runs like this: as §2
The target of experiment [17] is Ribosomal protein S6 kinase alpha-5 (Homo sapiens) (UniProt O75582). Put plainly: Inhibition of wild-type human partial length C-terminal RPS6KA5 kinase domain 2 (V390 to T718 residues) expressed in Escherichia coli BL21 assessed as residual activity at 1000 nM after 30 mins by Kinomescan method relative to control.
The target of experiment [18] is Dual specificity tyrosine-phosphorylation-regulated kinase 1B (Homo sapiens) (UniProt Q9Y463). Put plainly: Inhibition of wild-type human full length DYRK1B (M1 to S629 residues) expressed in Escherichia coli BL21 assessed as residual activity at 1000 nM after 30 mins by Kinomescan method relative to control. The procedure, abridged: as §1
The target in experiment [19] is Peripheral plasma membrane protein CASK (Homo sapiens) (UniProt O14936). Description: Inhibition of wild-type human partial length CASK (M1 to H315 residues) expressed in HEK293 cells assessed as residual activity at 1000 nM after 30 mins by Kinomescan method relative to control. It is filed as cell-based.
In experiment [20] the target is Serine/threonine-protein kinase BRSK1 (Homo sapiens) (UniProt Q8TDC3). Description: Inhibition of wild-type human partial length BRSK1 (M1 to E754 residues) expressed in Escherichia coli BL21 assessed as residual activity at 1000 nM after 30 mins by Kinomescan method relative to control.
For experiment [21], the target named is Proto-oncogene tyrosine-protein kinase receptor Ret (Homo sapiens) (UniProt P07949). Description: Inhibition of wild-type human partial length RET (E713 to D1014 residues) expressed in Escherichia coli BL21 assessed as residual activity at 1000 nM after 30 mins by Kinomescan method relative to control.

For the molecule `COc1cc(OC)c(Cl)c(N2Cc3cnc(Nc4ccc(F)cc4)nc3N(C3CCN(C(=O)/C=C/CN(C)C)CC3)C2=O)c1Cl`, the Activity in [1] came to 69%; in experiment [2], 26%; in [3], 99%; in experiment [4], 34%; in [5], 97%; in experiment [6] it was 100%. Also, the Activity in [7] amounted to 71%; in experiment [8], 97%; in [9] it was 82%; in experiment [10], 100%; in experiment [11], 0.6%; in [12], 100%. Besides, the Activity in [13] came out at 82%; in experiment [14], 66%; in [15], 100%; in experiment [16], 96%; in experiment [17], 100%; in experiment [18], 81%. Also, the Activity in [19] came to 96%; in experiment [20], 100%; in experiment [21] it was 8.1%.
